ChEMBL document CHEMBL2040821, “Design, synthesis, and biological evaluation of 1-[(2-benzyloxyl/alkoxyl)methyl]-5-halo-6-aryluracils as potent HIV-1 non-nucleoside reverse transcriptase inhibitors with an improved drug resistance profile” (J Med Chem, 2012)

How the values were obtained:
[1] = target: Human immunodeficiency virus type 1 reverse transcriptase (Human immunodeficiency virus 1, UniProt Q72547); experiment: Inhibition of HIV1 reverse transcriptase using poly(ra)/oligo(dT)15 homopolymer template as substrate after 1 hr
MT4 = experiment: Cytotoxicity against human MT4 cells after 3 days by XTT assay; format: cell-based; settings: mt4, 72 h
Outline: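 MT4 cells (5 × 10⁴/well) exposed to graded compound concentrations at 37 °C for 3 days. CCK-8 reagent then added, with a further 4 h at 37 °C for XTT formazan colour development. Absorbance read at 450 nm to give CC₅₀. Each compound run in triplicate.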

[2] = system: Human immunodeficiency virus 1; experiment: Antiviral activity against HIV1 SF33 infected in human MT4 cells assessed as inhibition of viral p24 antigen production after 7 days by ELISA; format: functional, organism-based; settings: Human immunodeficiency virus 1, SF33, MT4, 168 h
Outline: (§1)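 MT4 cells (4 × 10⁴/well) were infected with 200 TCID₅₀ of HIV-1 and incubated 2 h at 37 °C. Compounds were then added at serial dilutions. Each compound was run in triplicate, reported as mean SD.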

[3] = system: Human immunodeficiency virus 1; experiment: Antiviral activity against NNRTI-resistant HIV1 A17 expressing reverse transcriptase K103N and Y181C mutant infected in human MT4 cells assessed as inhibition of viral p24 antigen production after 7 days by ELISA; format: functional, organism-based; settings: Human immunodeficiency virus 1, A17, MT4, 168 h; outline: as §1
[4] = Selectivity index, ratio of CC50 for human MT4 cells to EC50 for HIV1 SF33; format: toxicity, cell-based; settings: read-out: Ratio CC50/EC50
Outline: (§2)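 SI is CC₅₀ in MT4 cells over EC₅₀ for each strain. For CC₅₀, MT4 cells (5 × 10⁴/well) were exposed to graded compound concentrations for 3 days at 37 °C, then given CCK-8/XTT for 4 h at 37 °C and read at 450 nm absorbance. Assays were run in triplicate.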

[5] = Selectivity index, ratio of CC50 for human MT4 cells to EC50 for NNRTI-resistant HIV1 A17 expressing reverse transcriptase K103N and Y181C mutant; format: toxicity, cell-based; settings: read-out: Ratio CC50/EC50; outline: as §2
[6] = system: Human immunodeficiency virus 1; experiment: Ratio of nevirapine EC50 to compound EC50 for HIV1 SF33; format: functional

SMILES | IC50 [1] [µM] | CC50 (MT4) [µM] | EC50 [2] [µM] | EC50 [3] [µM] | selectivity ratio [4] | selectivity ratio [5] | Ratio EC50 [6]
CCOCn1c(Cc2ccccc2)c(I)c(=O)[nH]c1=O | 0.114 |  |  |  |  |  | 
CCOCn1c(Cc2cc(C)cc(C)c2)c(I)c(=O)[nH]c1=O | 0.11 | 142 | 0.006 | 0.637 | 23700 | 222 | 
CCOCn1c(Cc2cc(F)cc(F)c2)c(I)c(=O)[nH]c1=O | 11.8 | 300 | 0.537 | > 10 | 559 | < 30 | 
O=c1[nH]c(=O)n(COCc2ccccc2)c(Cc2ccccc2)c1I | 0.01 | 74.8 | 0.045 | > 10 | 1660 | < 7 | 
Cc1cc(C)cc(Cc2c(I)c(=O)[nH]c(=O)n2COCc2ccccc2)c1 | 0.003 | 98.3 | 0.002 | 0.091 | 38200 | 1080 | 325
O=c1[nH]c(=O)n(COCc2ccccc2)c(Cc2cc(F)cc(F)c2)c1I | 0.015 | 121 | 0.006 | 2.54 | 20200 | 48 | 46
CCOCn1c(Cc2ccccc2)c(Br)c(=O)[nH]c1=O | 1.82 | 155 | 2.07 | > 10 | 75 | < 15.5 | 
CCOCn1c(Cc2cc(C)cc(C)c2)c(Br)c(=O)[nH]c1=O | 0.21 |  |  |  |  |  | 
O=c1[nH]c(=O)n(COCc2ccccc2)c(Cc2ccccc2)c1Br | 1.52 | 67.4 | 1.72 | > 10 | 39 | < 6.7 | 
Cc1cc(C)cc(Cc2c(Br)c(=O)[nH]c(=O)n2COCc2ccccc2)c1 | 0.043 | 152 | 0.009 | 0.601 | 16900 | 253 | 
CCOCn1c(Cc2ccccc2)c(N(C)C)c(=O)[nH]c1=O | 0.162 | 166 | 0.614 | > 10 | 270 | < 16.6 | 
CCOCn1c(Cc2cc(C)cc(C)c2)c(N(C)C)c(=O)[nH]c1=O | 0.039 |  |  |  |  |  | 
CN(C)c1c(Cc2ccccc2)n(COCc2ccccc2)c(=O)[nH]c1=O | 0.012 | 91.8 | 0.345 | > 10 | 264 | < 9 | 
Cc1cc(C)cc(Cc2c(N(C)C)c(=O)[nH]c(=O)n2COCc2ccccc2)c1 | 0.021 | 55.8 | 0.014 | 2.2 | 5200 | 25 | 46
Cc1cc(C)cc(Cc2c(I)c(N)nc(=O)n2COCc2ccccc2)c1 | 7.22 |  |  |  |  |  | 
Cc1cc(C)cc(Cc2c(Br)c(N)nc(=O)n2COCc2ccccc2)c1 | 16.3 |  |  |  |  |  | 
CC(C)c1c(Cc2ccccc2)n(COCc2ccccc2)c(=O)[nH]c1=O | 0.02 | 84.6 | 0.022 | > 10 | 3840 | < 6.6 | 
Cc1ccnc2c1NC(=O)c1cccnc1N2C1CC1 [NEVIRAPINE] |  | 325 | 0.068 | > 10 |  |  | 
